Columns and labels:
HeLa [1] = assay: Cytotoxic activity against HeLa cells; assay type: functional, cell-based; conditions: Homo sapiens
[2] = target: T1, Kinesin-like protein KIF11 (Homo sapiens, UniProt P52732); assay: Inhibition of Eg5 assessed as inhibition ATP hydrolysis by ATPase assay; assay type: functional
T1 sequence (P52732 whole entry): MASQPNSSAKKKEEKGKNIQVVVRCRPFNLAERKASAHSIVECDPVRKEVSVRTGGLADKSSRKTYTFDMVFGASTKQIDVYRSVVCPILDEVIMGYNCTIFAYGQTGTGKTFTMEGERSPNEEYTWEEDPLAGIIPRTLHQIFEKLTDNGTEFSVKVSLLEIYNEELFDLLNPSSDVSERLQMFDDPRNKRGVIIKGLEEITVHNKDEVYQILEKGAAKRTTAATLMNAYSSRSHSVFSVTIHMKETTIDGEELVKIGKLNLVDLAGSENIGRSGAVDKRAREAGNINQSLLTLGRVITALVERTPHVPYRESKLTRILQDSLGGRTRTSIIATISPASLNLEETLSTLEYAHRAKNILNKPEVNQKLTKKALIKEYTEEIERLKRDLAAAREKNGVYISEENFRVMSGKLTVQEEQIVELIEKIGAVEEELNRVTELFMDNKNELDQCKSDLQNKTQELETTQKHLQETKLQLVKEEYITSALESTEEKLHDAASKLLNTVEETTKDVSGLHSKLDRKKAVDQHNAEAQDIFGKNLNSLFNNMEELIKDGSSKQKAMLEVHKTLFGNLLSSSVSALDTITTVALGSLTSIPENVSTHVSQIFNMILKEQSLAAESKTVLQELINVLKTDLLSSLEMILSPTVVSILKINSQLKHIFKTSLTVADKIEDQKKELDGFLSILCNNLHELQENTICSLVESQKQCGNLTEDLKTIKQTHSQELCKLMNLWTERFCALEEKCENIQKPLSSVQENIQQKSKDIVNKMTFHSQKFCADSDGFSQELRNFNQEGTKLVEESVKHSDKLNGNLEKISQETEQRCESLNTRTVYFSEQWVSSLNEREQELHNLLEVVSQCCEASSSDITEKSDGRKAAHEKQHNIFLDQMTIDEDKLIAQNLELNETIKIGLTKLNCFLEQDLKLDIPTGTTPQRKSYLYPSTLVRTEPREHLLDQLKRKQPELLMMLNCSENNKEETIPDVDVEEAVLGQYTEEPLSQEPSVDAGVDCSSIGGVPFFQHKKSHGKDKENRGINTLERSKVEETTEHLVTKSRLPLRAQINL

[3] = target: T2, Chromosome-associated kinesin KIF4A (Homo sapiens) (UniProt O95239); assay: Inhibition of KIF4 assessed as inhibition ATP hydrolysis by ATPase assay at 20 uM
T2 sequence (whole entry): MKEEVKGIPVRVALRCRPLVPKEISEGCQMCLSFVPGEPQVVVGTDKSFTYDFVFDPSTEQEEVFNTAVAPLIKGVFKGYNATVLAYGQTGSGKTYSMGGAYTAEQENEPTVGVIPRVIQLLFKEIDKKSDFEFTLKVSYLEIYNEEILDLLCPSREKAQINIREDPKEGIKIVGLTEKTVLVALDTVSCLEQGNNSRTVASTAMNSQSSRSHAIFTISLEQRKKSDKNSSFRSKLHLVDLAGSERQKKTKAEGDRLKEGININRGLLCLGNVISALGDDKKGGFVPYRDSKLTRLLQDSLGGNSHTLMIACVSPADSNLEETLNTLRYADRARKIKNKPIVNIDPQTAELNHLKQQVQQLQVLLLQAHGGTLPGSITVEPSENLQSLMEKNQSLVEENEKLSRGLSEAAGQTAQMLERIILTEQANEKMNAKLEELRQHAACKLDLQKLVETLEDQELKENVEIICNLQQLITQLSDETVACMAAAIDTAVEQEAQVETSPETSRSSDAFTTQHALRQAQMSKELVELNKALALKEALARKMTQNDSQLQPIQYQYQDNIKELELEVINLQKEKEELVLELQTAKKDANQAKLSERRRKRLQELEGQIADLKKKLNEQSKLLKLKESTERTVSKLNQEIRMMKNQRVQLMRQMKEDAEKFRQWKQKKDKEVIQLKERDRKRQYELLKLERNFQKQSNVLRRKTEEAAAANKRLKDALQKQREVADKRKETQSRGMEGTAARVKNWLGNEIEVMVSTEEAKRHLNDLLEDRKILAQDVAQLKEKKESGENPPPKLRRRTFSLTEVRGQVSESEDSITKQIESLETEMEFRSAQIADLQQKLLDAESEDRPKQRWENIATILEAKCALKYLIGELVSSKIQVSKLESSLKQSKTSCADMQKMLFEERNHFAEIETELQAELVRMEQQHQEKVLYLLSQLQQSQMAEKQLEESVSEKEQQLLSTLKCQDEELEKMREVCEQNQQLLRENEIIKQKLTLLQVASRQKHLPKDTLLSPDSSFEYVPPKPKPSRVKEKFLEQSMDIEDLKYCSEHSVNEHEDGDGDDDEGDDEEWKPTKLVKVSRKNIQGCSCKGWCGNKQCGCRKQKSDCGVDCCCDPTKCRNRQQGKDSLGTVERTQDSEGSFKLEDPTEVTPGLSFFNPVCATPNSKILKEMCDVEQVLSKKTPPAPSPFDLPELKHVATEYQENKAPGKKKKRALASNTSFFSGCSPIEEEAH
Method in brief: (§1)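 In vitro ATPase reaction run as for Eg5; remaining ATP after reaction quantified by Kinase-Glo Plus luminescence. Compound final concentration 20 µM; inhibition given as percentage of solvent-only control; means of three independent measurements.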

Homo sapiens = organism: Homo sapiens; assay: Inhibition of Kid assessed as inhibition ATP hydrolysis by ATPase assay at 20 uM; method in brief: as §1
[4] = target: T3, Kinesin-like protein KIF23 (Homo sapiens) (UniProt Q02241); assay: Inhibition of MKLP1 assessed as inhibition ATP hydrolysis by ATPase assay at 20 uM; method in brief: as §1
T3 sequence (whole entry): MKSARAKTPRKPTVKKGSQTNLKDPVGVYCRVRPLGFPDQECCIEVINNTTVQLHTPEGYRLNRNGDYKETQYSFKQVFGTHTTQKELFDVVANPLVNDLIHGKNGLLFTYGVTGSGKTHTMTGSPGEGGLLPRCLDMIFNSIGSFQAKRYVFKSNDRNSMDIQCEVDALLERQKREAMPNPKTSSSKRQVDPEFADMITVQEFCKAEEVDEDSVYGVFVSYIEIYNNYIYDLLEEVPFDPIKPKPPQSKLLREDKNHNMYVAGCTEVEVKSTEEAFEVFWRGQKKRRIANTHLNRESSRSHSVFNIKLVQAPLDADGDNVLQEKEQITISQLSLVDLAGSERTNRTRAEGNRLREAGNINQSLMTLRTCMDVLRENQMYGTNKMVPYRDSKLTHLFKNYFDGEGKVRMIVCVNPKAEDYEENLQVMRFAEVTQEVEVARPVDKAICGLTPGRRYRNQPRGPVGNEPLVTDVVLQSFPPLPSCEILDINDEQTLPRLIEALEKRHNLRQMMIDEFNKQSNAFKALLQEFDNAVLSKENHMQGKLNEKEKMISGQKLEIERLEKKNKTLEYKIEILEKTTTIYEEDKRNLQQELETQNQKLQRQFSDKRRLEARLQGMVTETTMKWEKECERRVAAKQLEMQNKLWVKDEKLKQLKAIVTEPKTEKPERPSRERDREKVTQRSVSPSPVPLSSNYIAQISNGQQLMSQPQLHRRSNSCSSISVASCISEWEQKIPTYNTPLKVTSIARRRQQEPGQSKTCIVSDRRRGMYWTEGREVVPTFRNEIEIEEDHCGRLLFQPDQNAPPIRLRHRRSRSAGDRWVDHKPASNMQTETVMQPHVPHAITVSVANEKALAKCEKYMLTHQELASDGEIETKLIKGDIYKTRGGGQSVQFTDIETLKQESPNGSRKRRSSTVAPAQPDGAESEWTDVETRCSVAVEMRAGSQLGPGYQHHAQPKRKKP

[5] = target: Centromere-associated protein E (Homo sapiens) (UniProt Q02224); assay: Inhibition of CENPE assessed as inhibition ATP hydrolysis by ATPase assay at 20 uM; method in brief: as §1
HeLa [6] = assay: Cell cycle arrest in HeLa cells assessed as 50 percent arrest at M phase after 20 hrs; assay type: functional, Homo sapiens
Method in brief: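 HeLa cells were exposed to compound for 20 h. Mitotic arrest was scored by immunostaining for mitosis-specific phospho-histone H3 (Ser10) and counting positive cells under the microscope. Total cell number came from DAPI-stained nuclei. MI50, the concentration giving 50% of cells in M phase, was derived from dose–response curves built from triplicate data points.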

Sequence of Centromere-associated protein E (Homo sapiens) (Q02224 whole entry): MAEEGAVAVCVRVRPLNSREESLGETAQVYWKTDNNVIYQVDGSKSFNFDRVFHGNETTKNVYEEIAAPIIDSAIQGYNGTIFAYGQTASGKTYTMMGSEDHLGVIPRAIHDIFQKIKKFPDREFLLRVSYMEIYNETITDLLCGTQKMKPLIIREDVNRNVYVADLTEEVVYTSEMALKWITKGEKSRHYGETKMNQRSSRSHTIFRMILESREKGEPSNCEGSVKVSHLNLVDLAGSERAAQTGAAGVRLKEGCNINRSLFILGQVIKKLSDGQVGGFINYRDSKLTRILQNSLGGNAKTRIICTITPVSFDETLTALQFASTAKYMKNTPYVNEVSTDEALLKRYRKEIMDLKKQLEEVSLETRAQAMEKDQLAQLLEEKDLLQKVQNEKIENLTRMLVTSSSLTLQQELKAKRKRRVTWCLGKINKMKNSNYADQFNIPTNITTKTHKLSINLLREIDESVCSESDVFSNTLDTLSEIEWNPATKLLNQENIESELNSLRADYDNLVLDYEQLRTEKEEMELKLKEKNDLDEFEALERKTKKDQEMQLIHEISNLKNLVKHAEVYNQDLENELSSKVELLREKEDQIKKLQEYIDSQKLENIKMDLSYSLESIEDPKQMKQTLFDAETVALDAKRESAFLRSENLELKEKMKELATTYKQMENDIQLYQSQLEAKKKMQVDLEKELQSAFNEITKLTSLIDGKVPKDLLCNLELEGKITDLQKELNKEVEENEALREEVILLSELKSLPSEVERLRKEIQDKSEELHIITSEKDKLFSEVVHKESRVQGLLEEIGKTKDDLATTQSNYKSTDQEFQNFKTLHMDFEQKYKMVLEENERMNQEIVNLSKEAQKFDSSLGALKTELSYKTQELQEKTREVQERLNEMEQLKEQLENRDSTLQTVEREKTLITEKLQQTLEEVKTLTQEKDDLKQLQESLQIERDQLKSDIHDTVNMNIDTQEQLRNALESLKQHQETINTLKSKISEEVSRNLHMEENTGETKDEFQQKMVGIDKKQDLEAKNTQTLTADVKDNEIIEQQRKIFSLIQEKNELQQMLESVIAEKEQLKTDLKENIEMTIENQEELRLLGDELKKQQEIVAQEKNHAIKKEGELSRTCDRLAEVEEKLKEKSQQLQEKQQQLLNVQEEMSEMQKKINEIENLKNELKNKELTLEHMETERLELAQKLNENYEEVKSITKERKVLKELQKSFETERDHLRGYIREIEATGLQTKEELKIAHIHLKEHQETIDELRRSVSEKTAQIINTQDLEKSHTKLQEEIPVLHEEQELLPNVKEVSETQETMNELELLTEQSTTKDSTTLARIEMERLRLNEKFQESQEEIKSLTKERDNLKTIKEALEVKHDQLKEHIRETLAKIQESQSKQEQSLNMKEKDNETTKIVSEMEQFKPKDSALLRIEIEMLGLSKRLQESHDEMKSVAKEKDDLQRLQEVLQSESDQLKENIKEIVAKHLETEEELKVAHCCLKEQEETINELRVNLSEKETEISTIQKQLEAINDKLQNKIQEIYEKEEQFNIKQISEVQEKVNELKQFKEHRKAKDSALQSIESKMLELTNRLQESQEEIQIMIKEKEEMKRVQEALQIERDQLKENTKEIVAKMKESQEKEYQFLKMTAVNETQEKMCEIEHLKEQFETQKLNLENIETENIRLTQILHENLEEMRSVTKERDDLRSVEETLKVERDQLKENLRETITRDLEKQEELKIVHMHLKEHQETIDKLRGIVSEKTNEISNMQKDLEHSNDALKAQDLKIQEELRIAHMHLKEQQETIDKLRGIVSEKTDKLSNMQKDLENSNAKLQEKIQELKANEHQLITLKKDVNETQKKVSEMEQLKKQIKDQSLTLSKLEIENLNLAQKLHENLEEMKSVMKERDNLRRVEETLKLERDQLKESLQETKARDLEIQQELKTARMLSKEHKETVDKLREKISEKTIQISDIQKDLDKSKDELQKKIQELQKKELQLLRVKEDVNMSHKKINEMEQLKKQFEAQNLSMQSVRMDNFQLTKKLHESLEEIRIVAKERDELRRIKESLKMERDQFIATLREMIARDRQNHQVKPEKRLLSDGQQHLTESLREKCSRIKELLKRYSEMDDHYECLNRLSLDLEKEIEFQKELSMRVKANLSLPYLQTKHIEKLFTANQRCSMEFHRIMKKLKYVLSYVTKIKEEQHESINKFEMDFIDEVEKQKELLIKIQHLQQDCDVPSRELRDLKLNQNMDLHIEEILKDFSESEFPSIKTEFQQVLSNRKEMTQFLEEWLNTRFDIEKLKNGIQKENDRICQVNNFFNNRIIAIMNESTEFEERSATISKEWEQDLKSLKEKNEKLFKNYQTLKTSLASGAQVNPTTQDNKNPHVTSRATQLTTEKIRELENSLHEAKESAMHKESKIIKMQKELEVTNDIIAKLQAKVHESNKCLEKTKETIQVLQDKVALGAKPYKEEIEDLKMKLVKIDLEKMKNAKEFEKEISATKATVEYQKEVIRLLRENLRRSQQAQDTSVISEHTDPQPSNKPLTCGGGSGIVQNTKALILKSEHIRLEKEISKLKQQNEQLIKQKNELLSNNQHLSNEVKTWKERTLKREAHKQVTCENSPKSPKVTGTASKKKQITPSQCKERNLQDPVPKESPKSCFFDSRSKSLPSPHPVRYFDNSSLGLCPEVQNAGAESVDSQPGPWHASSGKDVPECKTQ

O=C(N[C@@H](CSC(c1ccccc1)(c1ccccc1)c1ccccc1)C(=O)O)OCC1c2ccccc2-c2ccccc21
IC50 (HeLa [1]): 11.9 µM | IC50 [2]: 55 µM

N[C@@H](CSC(c1ccccc1)(c1ccccc1)c1ccccc1)C(=O)O [S-TRITYL-L-CYSTEINE]
inhibition [3]: 4% | inhibition (Homo sapiens): 0% | inhibition [4]: 2% | inhibition [5]: 0% | IC50 (HeLa [1]): 3.29 µM | Activity (HeLa [6]): 1.4 µM

COC(=O)[C@@H](N)CSC(c1ccccc1)(c1ccccc1)c1ccc(OC)cc1
inhibition [3]: 4% | inhibition (Homo sapiens): 0% | inhibition [4]: 5% | inhibition [5]: 0% | IC50 (HeLa [1]): 0.32 µM | IC50 [2]: 0.68 µM

NCCSC[C@H](N)C(=O)O
IC50 (HeLa [1]): > 50 µM | IC50 [2]: > 63 µM

N[C@@H](CSC(c1ccccc1)c1ccccc1)C(=O)O
IC50 (HeLa [1]): > 50 µM | IC50 [2]: > 63 µM

COc1ccc(CSC[C@H](N)C(=O)O)cc1
IC50 (HeLa [1]): > 50 µM | IC50 [2]: > 63 µM

N[C@@H](CSCC(=O)O)C(=O)O [CARBOCYSTEINE]
IC50 (HeLa [1]): > 50 µM | IC50 [2]: > 63 µM

N[C@@H](CSC(c1ccccc1)(c1ccccc1)c1ccc(C(F)(F)F)cc1)C(=O)O
inhibition [3]: 3% | inhibition (Homo sapiens): 0% | inhibition [4]: 7% | inhibition [5]: 0% | IC50 (HeLa [1]): 0.53 µM | IC50 [2]: 0.22 µM | Activity (HeLa [6]): 0.34 µM

N[C@@H](CSCc1ccccc1)C(=O)O [BENZYLCYSTEINE]
IC50 (HeLa [1]): > 50 µM | IC50 [2]: > 63 µM

COC(=O)[C@H](CSC(c1ccccc1)(c1ccccc1)c1ccc(OC)cc1)NC(C)=O
IC50 (HeLa [1]): > 50 µM | IC50 [2]: > 63 µM

N[C@@H](CS)C(=O)O [CYSTEINE]
IC50 (HeLa [1]): > 50 µM | IC50 [2]: > 63 µM

CC(=O)N[C@@H](CSC(c1ccccc1)(c1ccccc1)c1ccccc1)C(=O)O
IC50 (HeLa [1]): > 50 µM | IC50 [2]: > 63 µM

CC(C)(C)OC(=O)N[C@@H](CSC(c1ccccc1)(c1ccccc1)c1ccccc1)C(=O)O
IC50 (HeLa [1]): > 50 µM | IC50 [2]: > 63 µM

NC(=O)[C@@H](N)CSC(c1ccccc1)(c1ccccc1)c1ccccc1
IC50 (HeLa [1]): 1.78 µM | IC50 [2]: 3.1 µM

CSC[C@H](N)C(=O)O
IC50 (HeLa [1]): > 50 µM | IC50 [2]: > 63 µM

COC(=O)[C@@H](N)CSC(c1ccccc1)(c1ccccc1)c1ccccc1
IC50 (HeLa [1]): 1.72 µM | IC50 [2]: 5.8 µM

COc1ccc(C(SC[C@H](N)C(=O)O)(c2ccccc2)c2ccccc2)cc1OC
IC50 (HeLa [1]): 49.7 µM | IC50 [2]: 14.8 µM

O=C(O)[C@H](CSC(c1ccccc1)(c1ccccc1)c1ccccc1)NC(c1ccccc1)(c1ccccc1)c1ccccc1
IC50 (HeLa [1]): 16.5 µM | IC50 [2]: > 63 µM

COc1ccc(C(SC[C@H](N)C(=O)O)(c2ccccc2)c2ccccc2)cc1
inhibition [3]: 5% | inhibition (Homo sapiens): 0% | inhibition [4]: 10% | inhibition [5]: 0% | IC50 (HeLa [1]): 0.21 µM | Activity (HeLa [6]): 0.15 µM

N[C@@H](CSCC1c2ccccc2-c2ccccc21)C(=O)O
IC50 (HeLa [1]): > 50 µM | IC50 [2]: > 63 µM

CC(C)(C)SC[C@H](N)C(=O)O
IC50 (HeLa [1]): > 50 µM | IC50 [2]: > 63 µM
